Assay results: ChEMBL document CHEMBL1159047, “Synthesis and biological evaluation of antitumour-active betulin derivatives” (Bioorg Med Chem, 2010)
The source made the active and inactive calls. The calls are words filed in the database; no cut-off is given here.

Columns and labels:
518A2 = assay: Growth inhibition of human 518A2 cells at 30 uM after 96 hrs by SRB assay; format: functional, cell-based
In short: (§1)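 Same SRB set-up: RPMI 1640 with 10% FBS at 37 °C, 5% CO2, and a 96 h exposure starting 24 h after seeding (DMSO or DMF ≤0.5% final). Percent viable cells relative to untreated controls is read at 30 µM, the top concentration of the 0–30 µM dilution series. Cells were fixed with TCA, stained with SRB and read at 570 nm; ≥3 independent experiments.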

A-431 [1] = assay: Growth inhibition of human A431 cells at 30 uM after 96 hrs by SRB assay; format: functional, cell-based; in short: as §1
A253 = assay: Growth inhibition of human A253 cells at 30 uM after 96 hrs by SRB assay; format: functional, cell-based; in short: as §1
FaDu = assay: Growth inhibition of human FADU cells at 30 uM after 96 hrs by SRB assay; format: functional, cell-based; in short: as §1
A549 [2] = assay: Growth inhibition of human A549 cells at 30 uM after 96 hrs by SRB assay; format: functional, cell-based; in short: as §1
A2780 [3] = assay: Growth inhibition of human A2780 cells at 30 uM after 96 hrs by SRB assay; format: functional, cell-based; in short: as §1
DLD-1 = assay: Growth inhibition of human DLD1 cells at 30 uM after 96 hrs by SRB assay; format: functional, cell-based; in short: as §1
HCT-8 [4] = assay: Growth inhibition of human HCT8 cells at 30 uM after 96 hrs by SRB assay; format: functional, cell-based; in short: as §1
HCT-116 [5] = assay: Growth inhibition of human HCT116 cells at 30 uM after 96 hrs by SRB assay; format: functional, cell-based; in short: as §1
HT-29 [6] = assay: Growth inhibition of human HT-29 cells at 30 uM after 96 hrs by SRB assay; format: functional, cell-based; in short: as §1
SW480 [7] = assay: Growth inhibition of human SW480 cells at 30 uM after 96 hrs by SRB assay; format: functional, cell-based; in short: as §1
8505C [8] = assay: Growth inhibition of human 8505C cells at 30 uM after 96 hrs by SRB assay; format: functional, cell-based; in short: as §1
SW-1736 [9] = assay: Growth inhibition of human SW1736 cells at 30 uM after 96 hrs by SRB assay; format: functional, cell-based; in short: as §1
Homo sapiens = species: Homo sapiens; assay: Growth inhibition of human Liposarcoma cells at 30 uM after 96 hrs by SRB assay; format: functional; in short: as §1
A-431 [10] = assay: Cytotoxicity against human A431 cells after 96 hrs by SRB assay; format: functional, cell-based; conditions: A-431, 96 h
In short: (§2)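 Monolayer cells grown in RPMI 1640 with 10% heat-inactivated FBS and penicillin/streptomycin at 37 °C, 5% CO2. Cells were seeded and, after 24 h, exposed to serial dilutions (0–30 µM; DMSO or DMF ≤0.5% final) for 96 h. They were then fixed with 10% TCA at 4 °C, stained with 0.4% SRB and dissolved in 10 mM Tris, with absorbance read at 570 nm. IC50 comes from semi-log dose–response curves of survival versus untreated controls, from ≥3 independent experiments.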

HCT-116 [11] = assay: Cytotoxicity against human HCT116 cells after 96 hrs by SRB assay; format: functional, cell-based; conditions: HCT-116, 96 h; in short: as §2
SW-1736 [12] = assay: Cytotoxicity against human SW1736 cells after 96 hrs by SRB assay; format: functional, cell-based; conditions: SW-1736, 96 h; in short: as §2
A2780 [13] = assay: Cytotoxicity against human A2780 cells after 96 hrs by SRB assay; format: functional, cell-based; conditions: A2780, 96 h; in short: as §2
[14] = Cytotoxicity against human 518A2 cells after 96 hrs by SRB assay; format: functional, cell-based; conditions: 518A2, 96 h; in short: as §2
[15] = Cytotoxicity against human A253 cells after 96 hrs by SRB assay; format: functional, cell-based; conditions: A253, 96 h; in short: as §2
HCT-8 [16] = assay: Cytotoxicity against human HCT8 cells after 96 hrs by SRB assay; format: functional, cell-based; conditions: HCT-8, 96 h; in short: as §2
HT-29 [17] = assay: Cytotoxicity against human HT-29 cells after 96 hrs by SRB assay; format: functional, cell-based; conditions: HT-29, 96 h; in short: as §2
SW480 [18] = assay: Cytotoxicity against human SW480 cells after 96 hrs by SRB assay; format: functional, cell-based; conditions: SW480, 96 h; in short: as §2
8505C [19] = assay: Cytotoxicity against human 8505C cells after 96 hrs by SRB assay; format: functional, cell-based; in short: as §2
MCF7 = assay: Cytotoxicity against human MCF7 cells after 96 hrs by SRB assay; format: functional, cell-based; conditions: MCF7, 96 h; in short: as §2
[20] = Cytotoxicity against human Liposarcoma cells after 96 hrs by SRB assay; format: functional, cell-based; in short: as §2
A549 [21] = assay: Cytotoxicity against human A549 cells after 96 hrs by SRB assay; format: functional, cell-based; conditions: A549, 96 h; in short: as §2

| Structure (SMILES) | growth inhibition (GI) (518A2) | growth inhibition (GI) (A-431 [1]) | growth inhibition (GI) (A253) | growth inhibition (GI) (FaDu) | growth inhibition (GI) (A549 [2]) | growth inhibition (GI) (A2780 [3]) | growth inhibition (GI) (DLD-1) | growth inhibition (GI) (HCT-8 [4]) | growth inhibition (GI) (HCT-116 [5]) | growth inhibition (GI) (HT-29 [6]) | growth inhibition (GI) (SW480 [7]) | growth inhibition (GI) (8505C [8]) | growth inhibition (GI) (SW-1736 [9]) | growth inhibition (GI) (Homo sapiens) | IC50 (A-431 [10]) [µM] | IC50 (HCT-116 [11]) [µM] | IC50 (SW-1736 [12]) [µM] | IC50 (A2780 [13]) [µM] | IC50 (HCT-8 [16]) [µM] | IC50 (HT-29 [17]) [µM] | also measured |
| --- | --- | --- | --- | --- | --- | --- | --- | --- | --- | --- | --- | --- | --- | --- | --- | --- | --- | --- | --- | --- | --- |
| C=C(C)[C@@H]1CC[C@]2(/C=C/C(=O)OCC)CC[C@]3(C)[C@H](CC[C@@H]4[C@@]5(C)CC[C@H](OC)C(C)(C)[C@@H]5CC[C@]43C)[C@@H]12 | inactive | inactive | inactive | inactive | inactive | inactive | inactive | inactive | inactive | inactive | inactive | inactive | inactive | inactive |  |  |  |  |  |  |  |
| C=C(C)[C@@H]1CC[C@]2([C@@H]3O[C@@H]3C#N)CC[C@]3(C)[C@H](CC[C@@H]4[C@@]5(C)CC[C@H](OC(C)=O)C(C)(C)[C@@H]5CC[C@]43C)[C@@H]12 | inactive | inactive | inactive | inactive | inactive | inactive | inactive | inactive | inactive | inactive | inactive | inactive | inactive | inactive |  |  |  |  |  |  |  |
| C=C(C)[C@@H]1CC[C@]2(/C=C3\CCOC3=O)CC[C@]3(C)[C@H](CC[C@@H]4[C@@]5(C)CC[C@H](OC(C)=O)C(C)(C)[C@@H]5CC[C@]43C)[C@@H]12 | inactive |  | inactive | inactive | inactive | inactive | inactive | inactive |  | inactive | inactive | inactive |  | inactive | 19.4 | 13.9 | 18.8 |  |  |  |  |
| C=C(C)[C@@H]1CC[C@]2(/C=C/C(=O)OCC)CC[C@]3(C)[C@H](CC[C@@H]4[C@@]5(C)CC[C@H](OC(C)=O)C(C)(C)[C@@H]5CC[C@]43C)[C@@H]12 | inactive | inactive | inactive | inactive | inactive | inactive | inactive | inactive | inactive | inactive | inactive | inactive | inactive | inactive |  |  |  |  |  |  |  |
| C=C(C)[C@@H]1CC[C@]2([C@@H]3O[C@H]3C(=O)OC)CC[C@]3(C)[C@H](CC[C@@H]4[C@@]5(C)CC[C@H](OC(C)=O)C(C)(C)[C@@H]5CC[C@]43C)[C@@H]12 | inactive | inactive | inactive | inactive | inactive |  | inactive | inactive |  | inactive | inactive | inactive |  | inactive |  | 18.1 | 17.6 | 12.3 |  |  |  |
| C=C(C)[C@@H]1CC[C@]2([C@@H]3CO3)CC[C@]3(C)[C@H](CC[C@@H]4[C@@]5(C)CC[C@H](O)C(C)(C)[C@@H]5CC[C@]43C)[C@@H]12 |  |  |  | inactive | inactive |  | inactive |  |  |  |  |  | inactive |  | 20.1 | 19.9 |  | 28.2 | 20.6 | 15.4 | IC50 [14]: 26.8 µM; IC50 [15]: 18.8 µM; IC50 (SW480 [18]): 16.2 µM; IC50 (8505C [19]): 22.3 µM; IC50 (MCF7): 23.6 µM; IC50 [20]: 22.4 µM |
| C=C(C)[C@@H]1CC[C@]2([C@H](O)CC(=O)OCC)CC[C@]3(C)[C@H](CC[C@@H]4[C@@]5(C)CC[C@H](OC(C)=O)C(C)(C)[C@@H]5CC[C@]43C)[C@@H]12 | inactive |  |  | inactive |  |  | inactive |  |  |  | inactive | inactive |  | inactive | 18.7 | 13 | 23.5 | 21 | 16.5 | 21.8 | IC50 (A549 [21]): 28.2 µM; IC50 (MCF7): 27.3 µM |
| C=C(C)[C@@H]1CC[C@]2([C@H]3CO3)CC[C@]3(C)[C@H](CC[C@@H]4[C@@]5(C)CC[C@H](O)C(C)(C)[C@@H]5CC[C@]43C)[C@@H]12 | inactive |  |  | inactive | inactive | inactive | inactive |  |  |  |  |  | inactive |  | 23.5 | 20.3 |  |  | 24.6 | 18.2 | IC50 [15]: 20.1 µM; IC50 (SW480 [18]): 16.8 µM; IC50 (8505C [19]): 24.3 µM; IC50 (MCF7): 28.6 µM; IC50 [20]: 24.7 µM |
| C=C(C)[C@@H]1CC[C@]2([C@@H]3O[C@@]34CCOC4=O)CC[C@]3(C)[C@H](CC[C@@H]4[C@@]5(C)CC[C@H](OC(C)=O)C(C)(C)[C@@H]5CC[C@]43C)[C@@H]12 | inactive | inactive |  | inactive | inactive | inactive | inactive | inactive | inactive | inactive | inactive | inactive | inactive | inactive |  |  |  |  |  |  |  |
